Data from ChEMBL document CHEMBL1629533, “Identification of the spiro(oxindole-3,3'-thiazolidine)-based derivatives as potential p53 activity modulators” (J Med Chem, 2010).
The source made the active and inactive calls. No cut-off for these calls is given here.

How the values were obtained:
[1] = tested on: HEK293; assay: Cytotoxicity against transformed human HEK293 cells after 24 to 48 hrs by MTT assay; format: functional, cell-based
[2] = tested on: M14; assay: Cytotoxicity against human M14 cells after 24 to 48 hrs by MTT assay; format: functional, cell-based
[3] = tested on: U-937; assay: Cytotoxicity against human U937 cells after 24 to 48 hrs by MTT assay; format: functional, cell-based
[4] = tested on: M14; assay: Cell cycle arrest in human M14 cells assessed as accumulation at G2 phase at 3 uM after 24 hrs by flow cytometry; format: functional
Procedure, shortened: (§1)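 Trypsinized, washed in PBS, stained in the dark at 4 °C for 30 min with 0.1% sodium citrate, 0.1% Triton X-100 and propidium iodide. Analyzed by FACScan flow cytometry. Phase distribution (G0/G1, S, G2/M) given as percentage of cells.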

[5] = tested on: M14; assay: Induction of apoptosis in human M14 cells assessed as caspase-3 activation at supra cytotoxic IC50 concentration after 16 to 24 hrs by Western blot; format: functional, cell-based
[6] = tested on: M14; assay: Induction of cell morphology impairment in human M14 cells at cytotoxic IC50 concentration by phase contrast microscopy; format: functional, cell-based
Procedure, shortened: (§2)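 Logarithmically growing M14 cells plated at 10⁵ cells/mL, with compound added after 24 h and vehicle controls alongside. Followed by inverted phase-contrast time-lapse microscopy at 37 °C under 5% CO₂, images taken hourly for up to 72 h. Rounding, blebbing and detachment scored at 10, 24 and 48 h.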

[7] = tested on: M14; assay: Induction of cell morphology impairment in human M14 cells assessed as emergence of round and damaged cells at cytotoxic IC50 concentration after 10 hrs by phase contrast microscopy; format: functional, cell-based; procedure, shortened: as §2
[8] = tested on: M14; assay: Induction of apoptosis in human M14 cells at 1 to 5 uM after 24 hrs; format: functional, cell-based
[9] = tested on: M14; assay: Cell cycle arrest in human M14 cells assessed as accumulation at G2/M phase at 3 uM after 24 hrs by flow cytometry; format: functional, cell-based; procedure, shortened: as §1
[10] = tested on: M14; assay: Cell cycle arrest in human M14 cells assessed as decrease in G0/G1 phase accumulation at 3 uM after 24 hrs by flow cytometry; format: functional; design: scale not given: the % may be the effect or the level left; procedure, shortened: as §1
[11] = tested on: M14; assay: Induction of cell morphology impairment in human M14 cells assessed as cell detachment at cytotoxic IC50 concentration after 48 hrs by phase contrast microscopy
[12] = tested on: M14; assay: Effect on cell cycle progression in human M14 cells at 0.3 uM after 24 hrs by flow cytometry; format: functional, cell-based
Procedure, shortened: (§3)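 M14 cells at 2,5 × 10⁵ cells/mL in 12-well plates, treated 24 h (vehicle controls run alongside). Cells were trypsinised, washed in PBS and stained with propidium iodide in 0.1% sodium citrate/0.1% Triton X-100 at 4 °C for 30 min in the dark. FACScan analysis gave the percentage of cells in G0/G1, S and G2/M. Hypodiploid nuclei were scored as apoptotic.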

[13] = tested on: M14; assay: Induction of apoptosis in human M14 cells assessed as PARP cleavage at 0.1 to 0.3 uM after 16 hrs by Western blot; format: functional, cell-based
Procedure, shortened: (§4)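 M14 cells (1 × 10⁶ per flask) exposed 16 and 24 h, then lysed in ice-cold Triton lysis buffer with protease inhibitors. Equal protein run on 8-12% SDS-PAGE and blotted to nitrocellulose. Probed overnight at 4 °C for cleaved active caspase-3 subunits or PARP cleavage (85 kDa fragment), with HRP secondary and ECL read-out. Tubulin reprobe.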

[14] = tested on: M14; assay: Induction of apoptosis in human M14 cells assessed as caspase-3 activation at 0.1 to 0.3 uM after 16 hrs by Western blot; format: functional, cell-based; procedure, shortened: as §4
[15] = tested on: M14; assay: Effect on cell cycle progression in human M14 cells at 1 uM after 24 hrs by flow cytometry; format: functional, cell-based; procedure, shortened: as §3
[16] = tested on: M14; assay: Increase in p53 expression in human M14 cells at 0.3 uM after 24 to 48 hrs by Western blot; format: functional, cell-based
Procedure, shortened: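 M14 cells (1 × 10⁶ per flask) treated 24 and 48 h alongside untreated controls. Lysed in ice-cold Tris/NaCl/EDTA/1% Triton buffer with protease inhibitors. Equal protein run on 8-12% SDS-PAGE and blotted to nitrocellulose. Blocked in milk/Tween-TBS, anti-p53 overnight at 4 °C, HRP secondary, ECL detection. Cytoplasmic p53 read, with tubulin as reprobe.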

[17] = tested on: M14; assay: Increase in p53 expression in human M14 cells at 3 uM after 24 to 48 hrs by Western blot; format: functional, cell-based
Procedure, shortened: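 M14 cells (1 × 10⁶ per flask), treated for 24 and 48 h. Lysed in ice-cold 50 mM Tris, 150 mM NaCl, 10 mM EDTA, 1% Triton with protease inhibitors. Equal protein run on 8-12% SDS-PAGE and blotted to nitrocellulose. Cytoplasmic p53 probed overnight at 4 °C, detected by HRP secondary and ECL, with tubulin as loading reprobe.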

`CCCC(=O)N1C(=O)[C@]2(SC[C@H]3C(=O)N(Cc4ccc(Cl)cc4)C(=O)N32)c2ccccc21` gave an IC50 [1] of 2.01 µM, an IC50 [2] of 2.04 µM and an IC50 [3] of 2.1 µM.

`O=C1[C@@H]2CS[C@]3(C(=O)N(C(=O)c4ccccc4)c4ccccc43)N2C(=O)N1Cc1ccc(Cl)cc1` gave an IC50 [1] of 3.5 µM, an IC50 [2] of 3.25 µM and an IC50 [3] of 3.12 µM.

`CC1(C)CCC(N2C(=O)[C@@H]3CS[C@]4(C(=O)Nc5ccccc54)N3C2=O)CC1` showed an IC50 [1] of 4.22 µM, an IC50 [2] of 7.07 µM and an IC50 [3] of 2.61 µM.

`Cc1ccc2c(c1)[C@@]1(SC[C@H]3C(=O)N(Cc4ccccc4)C(=O)N31)C(=O)N2` gave an IC50 [1] of 3.3 µM, an IC50 [2] of 3.88 µM and an IC50 [3] of 2.09 µM.

With `CN1C(=O)[C@]2(SC[C@H]3C(=O)N(C4CCC(C)(C)CC4)C(=O)N32)c2ccccc21` the IC50 [1] was > 40 µM, the IC50 [2] was > 40 µM and the IC50 [3] was > 40 µM.

In the case of `CCCC(=O)N1C(=O)[C@]2(SC[C@H]3C(=O)N(Cc4cc(OC)c(OC)c(OC)c4)C(=O)N32)c2cc(C)ccc21`, the IC50 [1] is reported as 4.42 µM, the IC50 [2] is reported as 7.4 µM and the IC50 [3] is reported as 4.1 µM.

`COc1cc(CN2C(=O)[C@@H]3CS[C@]4(C(=O)Nc5ccc(Br)cc54)N3C2=O)cc(OC)c1OC` was tested, and the IC50 [1] was 9.31 µM, the IC50 [2] was 11 µM and the IC50 [3] was 5.02 µM.

`CN1C(=O)[C@]2(SC[C@H]3C(=O)N(Cc4ccc(Cl)cc4)C(=O)N32)c2ccccc21` showed an IC50 [1] of 2.11 µM, an IC50 [2] of 2.47 µM and an IC50 [3] of 2.91 µM.

In the case of `COc1cc(CN2C(=O)[C@@H]3CS[C@]4(C(=O)N(C(=O)c5ccc(Cl)cc5)c5ccc(C)cc54)N3C2=O)cc(OC)c1OC`, the IC50 [1] is reported as 4.71 µM, the IC50 [2] is reported as 8.14 µM and the IC50 [3] is reported as 3.11 µM.

`O=C1[C@@H]2CS[C@]3(C(=O)Nc4ccc(Br)cc43)N2C(=O)N1Cc1ccc(Cl)cc1` was tested, and the IC50 [1] was 7.13 µM, the IC50 [2] was 7.06 µM and the IC50 [3] was 5.01 µM.

With `O=C1[C@@H]2CS[C@]3(C(=O)Nc4ccc(Br)cc43)N2C(=O)N1Cc1ccccc1` the IC50 [1] was 8.48 µM, the IC50 [2] was 12 µM and the IC50 [3] was 7.58 µM.

`Cc1ccc(C(=O)N2C(=O)[C@]3(SC[C@H]4C(=O)N(Cc5ccc(Cl)cc5)C(=O)N43)c3ccccc32)cc1` showed an IC50 [1] of 2.5 µM, an IC50 [2] of 2.08 µM and an IC50 [3] of 2.01 µM.

For `COc1cc(CN2C(=O)[C@@H]3CS[C@]4(C(=O)Nc5ccc(C)cc54)N3C2=O)cc(OC)c1OC`, the IC50 [1] was 2.04 µM, the Activity [4] was 47% and the Activity [5] was “inactive”. For the same compound, the Activity [6] was “Active”, the IC50 [2] was 2.4 µM and the IC50 [3] was 2.06 µM. The Activity [7] was “Active”, the Activity [8] was “inactive” and the Activity [9] was “Active”. For the same compound, the Activity [10] was 20% and the Activity [11] was “Active”.

Compound `COc1cc(CN2C(=O)[C@@H]3CS[C@]4(C(=O)N(C(=O)c5ccccc5)c5ccc(C)cc54)N3C2=O)cc(OC)c1OC` has an IC50 [1] of 4.22 µM, an IC50 [2] of 7.84 µM and an IC50 [3] of 4.31 µM.

`COc1cc(CN2C(=O)[C@@H]3CS[C@]4(C(=O)Nc5ccccc54)N3C2=O)cc(OC)c1OC` showed an IC50 [1] of 3.8 µM, an IC50 [2] of 4.73 µM and an IC50 [3] of 2.51 µM.

`O=C1[C@@H]2CS[C@]3(C(=O)Nc4ccccc43)N2C(=O)N1Cc1ccccc1` was tested, and the IC50 [1] was 4.8 µM, the IC50 [2] was 10.6 µM and the IC50 [3] was 3.9 µM.

In the case of `CN1C(=O)[C@]2(SC[C@H]3C(=O)N(Cc4ccccc4)C(=O)N32)c2ccccc21`, the IC50 [1] is reported as 3.98 µM, the IC50 [2] is reported as 6.37 µM and the IC50 [3] is reported as 2.89 µM.

For `Cc1ccc(CN2C(=O)[C@@H]3CS[C@]4(C(=O)Nc5ccccc54)N3C2=O)cc1`, the IC50 [1] was 4.53 µM, the IC50 [2] was 13.3 µM and the IC50 [3] was 5.91 µM.

`CC1(C)CCC(N2C(=O)[C@@H]3CS[C@]4(C(=O)Nc5ccc(Br)cc54)N3C2=O)CC1` was tested, and the IC50 [1] was > 40 µM, the IC50 [2] was > 40 µM and the IC50 [3] was > 40 µM.

With `O=C1[C@@H]2CS[C@]3(C(=O)Nc4ccccc43)N2C(=O)N1Cc1ccc(Cl)cc1` the IC50 [1] was 0.44 µM, the Activity [12] was “inactive” and the Activity [13] was “Active”. The Activity [6] was “Active”, the IC50 [2] was 0.53 µM and the IC50 [3] was 0.87 µM. For the same compound, the Activity [14] was “Active”, the Activity [7] was “Active” and the Activity [15] was “inactive”. The Activity [16] was “Active” and the Activity [11] was “Active”.

In the case of `Cc1ccc(CN2C(=O)[C@@H]3CS[C@]4(C(=O)N(C)c5ccccc54)N3C2=O)cc1`, the IC50 [1] is reported as 10.7 µM, the IC50 [2] is reported as 31.8 µM and the IC50 [3] is reported as 16.8 µM.

`COc1cccc2c1C(=O)c1c(O)c3c(c(O)c1C2=O)C[C@@](O)(C(=O)CO)C[C@@H]3O[C@H]1C[C@H](N)[C@H](O)[C@H](C)O1` [DOXORUBICIN] gave an IC50 [1] of 0.9 µM, an IC50 [2] of 1 µM and an IC50 [3] of 0.8 µM.

With `Cc1ccc2c(c1)[C@@]1(SC[C@H]3C(=O)N(Cc4ccc(Cl)cc4)C(=O)N31)C(=O)N2` the IC50 [1] was 3.88 µM, the IC50 [2] was 6.65 µM and the IC50 [3] was 3.31 µM. The Activity [17] was “Active”.

`Cc1ccc(CN2C(=O)[C@@H]3CS[C@]4(C(=O)Nc5ccc(Br)cc54)N3C2=O)cc1` was tested, and the IC50 [1] was 7.61 µM, the IC50 [2] was 10.2 µM and the IC50 [3] was 6.23 µM.

In the case of `Cc1ccc2c(c1)[C@@]1(SC[C@H]3C(=O)N(C4CCC(C)(C)CC4)C(=O)N31)C(=O)N2`, the IC50 [1] is reported as 16 µM, the IC50 [2] is reported as 19.1 µM and the IC50 [3] is reported as 12.5 µM.

`COc1cc(CN2C(=O)[C@@H]3CS[C@]4(C(=O)N(C(=O)c5ccc(C)cc5)c5ccc(C)cc54)N3C2=O)cc(OC)c1OC` gave an IC50 [1] of 3.81 µM, an IC50 [2] of 5.95 µM and an IC50 [3] of 2.42 µM.

Compound `Cc1ccc(CN2C(=O)[C@@H]3CS[C@]4(C(=O)Nc5ccc(C)cc54)N3C2=O)cc1` has an IC50 [1] of 3.01 µM, an IC50 [2] of 3.39 µM and an IC50 [3] of 2.77 µM.

With `COc1cc(CN2C(=O)[C@@H]3CS[C@]4(C(=O)N(C)c5ccccc54)N3C2=O)cc(OC)c1OC` the IC50 [1] was 6.01 µM, the IC50 [2] was 7.66 µM and the IC50 [3] was 5.7 µM.

With `O=C1[C@@H]2CS[C@]3(C(=O)N(C(=O)c4ccc(Cl)cc4)c4ccccc43)N2C(=O)N1Cc1ccc(Cl)cc1` the IC50 [1] was 5.01 µM, the IC50 [2] was 3.37 µM and the IC50 [3] was 2.61 µM.
